Laboratory results reported in ChEMBL document CHEMBL1134902, “Quinoline-3-carbothioamides and related compounds as novel immunomodulating agents” (2002).

Legend:
Format in all cases: functional
Mus musculus [1] = test: Antinephritic activity against Graft-Versus-Host Disease (GVHD) induced (C57BL/6DBA/2)F1 mice at a dose of 32 mg/kg administered perorally; settings: route oral
Outline: (§1)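 Chronic GVHD induced in 6-week-old female (C57BL/6 × DBA/2)F1 mice by two injections of DBA/2 spleen cells (5 × 10⁷ each), given 5 days apart. Oral dosing once daily for 8 weeks, starting 3 days after the second injection. Urinary albumin measured after the last dose by single radial immunodiffusion with rabbit anti-mouse albumin antiserum. 10 mice/group; % inhibition of proteinuria; Student's t-test.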

Mus musculus [2] = test: Activity expressed as percent inhibition of anti-TNP IgM level in TNP-LPS immunized mice, at a dose of 10 mg/kg perorally; settings: route oral
Outline: (§2)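 Female (C57BL/6 × DBA/2)F1 mice, 6 weeks old, immunized i.v. with TNP-LPS on day 0, then randomized (7/group). Compound given orally on days 0 and 1. Serum taken on day 4 and anti-TNP IgM measured by ELISA. Result given as % inhibition of IgM level versus control, with significance by Student's t-test.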

Mus musculus [3] = test: Activity was expressed as percent inhibition of anti-TNP IgM level in TNP-LPS immunized mice, at a dose of 0.1 mg/kg perorally; settings: route oral; outline: as §2
Mus musculus [4] = test: Activity was expressed as percent inhibition of anti-TNP IgM level in TNP-LPS immunized mice, at a dose of 1 mg/kg perorally; settings: route oral; outline: as §2
Mus musculus [5] = test: Antinephritic activity against Graft-Versus-Host Disease (GVHD) induced (C57BL/6DBA/2) F1 mice at a dose of 32 mg/kg administered perorally; settings: route oral; outline: as §1
Mus musculus [6] = test: Inhibition of anti-DNA antibody in autoimmune diseased MRL/I mice at a dose of 1 mg/kg administered perorally; settings: route oral
Mus musculus [7] = test: Inhibition of anti-DNA antibody in autoimmune diseased MRL/I mice at a dose of 3.2 mg/kg administered perorally; settings: route oral
Mus musculus [8] = test: Inhibition of histological score (Nephritis in the kidneys) in the autoimmune diseased MRL/l mice at a dose of 0.32 mg/kg administered perorally; settings: route oral
Mus musculus [9] = test: Inhibition of histological score (Nephritis in the kidneys) in the autoimmune diseased MRL/l mice at a dose of 1 mg/Kg administered perorally; settings: po
Mus musculus [10] = test: Inhibition of histological score (Nephritis in the kidneys) in the autoimmune diseased MRL/l mice at a dose of 3.2 mg/Kg administered perorally; settings: po
Mus musculus [11] = test: Activity was expressed as percent inhibition of anti-TNP IgM level in TNP-LPS immunized mice, at a dose of 0.01 mg/kg perorally; settings: route oral; outline: as §2
Mus musculus [12] = test: Activity was expressed as percent inhibition of anti-TNP IgM level in TNP-LPS immunized mice, at a dose of 100 mg/kg perorally; settings: route oral; outline: as §2
Mus musculus [13] = test: Inhibition of anti-DNA antibody in autoimmune diseased MRL/I mice at a dose of 0.32 mg/Kg administered perorally; settings: po

Row | Compound | inhibition in vivo at 32 mg/kg (Mus musculus [1]) [%] | inhibition in vivo at 10 mg/kg (Mus musculus [2]) [%] | other results
1 | CSCCN(C(=O)c1c(O)c2cc(SC)ccc2n(C)c1=O)c1ccccc1 | 65 |  | 
2 | CN1C(=O)/C(=C(/S)N(C)c2ccccc2)C(=O)c2cc(OC(F)(F)F)ccc21 |  | 19 | 
3 | CN1C(=O)/C(=C(/S)N(C)c2ccc(Br)cc2)C(=O)c2cc(Cl)ccc21 |  | 50 | 
4 | Cc1ccc(N(C)/C(S)=C2/C(=O)c3cc(Cl)ccc3N(C)C2=O)cc1 |  | 23 | 
5 | CN1C(=O)/C(=C(/S)N(C)c2ccccc2)C(=O)c2ccc(Cl)cc21 | -23 |  | 
6 | Cn1c(=O)c(C(=S)N(c2ccccc2)C(C)(C)C)c(O)c2cc(Cl)ccc21 |  | 11 | 
7 | CSc1ccc(N(C)C(=O)c2c(O)c3cc(SC)ccc3n(C)c2=O)cc1 | 87 |  | 
8 | COc1ccc2c(c1)c(O)c(C(=S)N(C)c1ccccc1)c(=O)n2C | 99 | 31 | 
9 | CN1C(=O)/C(=C(/S)N(C)c2cccc(Cl)c2)C(=O)c2cc(Cl)ccc21 |  | 63 | 
10 | CN1C(=O)/C(=C(/S)N(C)c2ccccc2)C(=O)c2cc(-n3cccc3)ccc21 |  | -10 | 
11 | CN1C(=O)/C(=C(/S)N(C)c2ccc(Cl)cc2)C(=O)c2cc(Cl)ccc21 |  | 47 | 
12 | CSc1ccc2c(c1)c(O)c(S(=O)(=O)N(C)c1ccccc1)c(=O)n2C | 53 |  | 
13 | C=CCN(C(=S)c1c(O)c2cc(Cl)ccc2n(C)c1=O)c1ccccc1 | 96 |  | 
14 | CS/C(=N\c1ccccc1)c1c(O)c2cc(SC)ccc2n(C)c1=O | 84 |  | 
15 | CN1C(=O)/C(=C(/S)N(C)c2ccccc2)C(=O)c2cc(Br)ccc21 | 98 | 56 | 
16 | Cc1ccc2c(c1)C(=O)/C(=C(\S)N(C)c1ccccc1)C(=O)N2C |  | 20 | 
17 | Cn1c(=O)c(/C(S)=N/c2ccccc2)c(O)c2cc(Cl)ccc21 |  | 38 | 

Row | Compound | inhibition in vivo at 32 mg/kg (Mus musculus [1]) [%] | inhibition in vivo at 10 mg/kg (Mus musculus [2]) [%] | other results
18 | COCCCN(/C(S)=C1/C(=O)c2cc(Cl)ccc2N(C)C1=O)c1ccccc1 |  | 31 | 
19 | COc1ccc(N(C)/C(S)=C2/C(=O)c3cc(Cl)ccc3N(C)C2=O)cc1 | 97 | 45 | 
20 | CN1C(=O)/C(=C(/S)N(C)c2cccs2)C(=O)c2cc(Cl)ccc21 |  | 19 | 
21 | CN1C(=O)/C(=C(/S)N(C)c2ccccc2)C(=O)c2ccccc21 | 85 |  | 
22 | CSc1ccc2c(c1)c(O)c(C(=S)N(C)c1ccccc1)c(=O)n2C | 99 | 32 | 
23 | CN1C(=O)/C(=C(/S)N(C)c2ccc(F)c(F)c2)C(=O)c2cc(Cl)ccc21 |  | 62 | 
24 | CSc1ccc2c(c1)c(O)c(C(=O)N(C)c1ccccc1)c(=O)n2C |  | 67 | inhibition in vivo at 0.1 mg/kg (Mus musculus [3]): 18%; inhibition in vivo at 1 mg/kg (Mus musculus [4]): 50%; inhibition in vivo at 32 mg/kg (Mus musculus [5]): 100%
25 | CN1C(=O)/C(=C(/S)N(C)c2ccc(OC(F)(F)F)cc2)C(=O)c2cc(Cl)ccc21 |  | 39 | 
26 | Cc1cc(Cl)cc2c1N(C)C(=O)/C(=C(/S)N(C)c1ccccc1)C2=O |  | 17 | 
27 | COc1cccc(N(C)/C(S)=C2/C(=O)c3cc(Cl)ccc3N(C)C2=O)c1 | 74 | 30 | 
28 | CN1C(=O)/C(=C(/S)N(C)c2cccc(C(F)(F)F)c2)C(=O)c2cc(Cl)ccc21 |  | 29 | 
29 | CN1C(=O)/C(=C(/S)N(C)c2ccccc2)C(=O)c2cc(Cl)ccc21 | 100 | 64 | inhibition in vivo at 1 mg/kg (Mus musculus [6]): 73%; inhibition in vivo at 3.2 mg/kg (Mus musculus [7]): 83%; inhibition in vivo at 0.32 mg/kg (Mus musculus [8]): 67%; inhibition in vivo at 1 mg/kg (Mus musculus [9]): 85%; inhibition in vivo at 3.2 mg/kg (Mus musculus [10]): 85%; inhibition in vivo at 0.01 mg/kg (Mus musculus [11]): -3%; inhibition in vivo at 0.1 mg/kg (Mus musculus [3]): 22%; inhibition in vivo at 1 mg/kg (Mus musculus [4]): 33%; inhibition in vivo at 100 mg/kg (Mus musculus [12]): 77%; inhibition in vivo at 0.32 mg/kg (Mus musculus [13]): 52%
30 | CN1C(=O)/C(=C(/S)N(C)c2ccc(F)cc2)C(=O)c2cc(Cl)ccc21 |  | 54 | 
31 | CSc1ccc2c(c1)c(=O)c(C(=O)N(C)c1ccccc1)c(S)n2C | 96 |  | 
32 | CSc1ccc2c(c1)c(=O)c(C(=S)N(C)c1ccccc1)c(S)n2C | 37 |  | 
33 | CN(C(=O)c1c(O)c2ccccc2n(C)c1=O)c1ccccc1 [ROQUINIMEX] |  | 41 | inhibition in vivo at 1 mg/kg (Mus musculus [4]): 13%; inhibition in vivo at 100 mg/kg (Mus musculus [12]): 49%
